# ChEMBL document CHEMBL5357038, “Highly efficient, catalyst-free, one-pot sequential four-component synthesis of novel spiroindolinone-pyrazole scaffolds as anti-Alzheimer agents: in silico study and biological screening” (RSC Med Chem, 2024)
# Calls of active or inactive are those of the source. No cut-off for these calls is given here.
# Columns and labels:
# Cholinesterase [1] = molecular target: T1, Cholinesterase (Homo sapiens, UniProt P06276); assay: Inhibition of BuChE (unknown origin) incubated for 15 mins by DTNB reagent based Ellman's method
# T1 sequence (P06276 whole entry): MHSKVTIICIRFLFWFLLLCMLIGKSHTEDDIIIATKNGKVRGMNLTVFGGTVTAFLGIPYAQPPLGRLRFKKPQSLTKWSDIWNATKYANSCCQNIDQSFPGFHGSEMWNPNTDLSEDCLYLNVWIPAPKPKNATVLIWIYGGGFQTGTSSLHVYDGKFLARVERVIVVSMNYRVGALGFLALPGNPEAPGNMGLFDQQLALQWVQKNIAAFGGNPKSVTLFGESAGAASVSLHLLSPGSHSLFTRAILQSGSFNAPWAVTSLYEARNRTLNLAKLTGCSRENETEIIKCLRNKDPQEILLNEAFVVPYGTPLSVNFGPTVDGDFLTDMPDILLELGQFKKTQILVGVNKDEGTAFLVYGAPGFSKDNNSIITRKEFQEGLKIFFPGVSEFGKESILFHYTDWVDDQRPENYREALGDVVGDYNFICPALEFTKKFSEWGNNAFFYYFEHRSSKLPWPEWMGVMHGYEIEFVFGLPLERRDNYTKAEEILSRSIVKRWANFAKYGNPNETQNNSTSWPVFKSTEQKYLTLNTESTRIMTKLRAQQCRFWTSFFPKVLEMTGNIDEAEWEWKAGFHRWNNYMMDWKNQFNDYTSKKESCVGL
# Acetylcholinesterase [2] = molecular target: T2, Acetylcholinesterase (Homo sapiens, UniProt P22303); assay: Inhibition of AChE (unknown origin) using acetylthiocholine as substrate incubated for 15 mins by DTNB reagent based Ellman's method
# T2 sequence (P22303 whole entry): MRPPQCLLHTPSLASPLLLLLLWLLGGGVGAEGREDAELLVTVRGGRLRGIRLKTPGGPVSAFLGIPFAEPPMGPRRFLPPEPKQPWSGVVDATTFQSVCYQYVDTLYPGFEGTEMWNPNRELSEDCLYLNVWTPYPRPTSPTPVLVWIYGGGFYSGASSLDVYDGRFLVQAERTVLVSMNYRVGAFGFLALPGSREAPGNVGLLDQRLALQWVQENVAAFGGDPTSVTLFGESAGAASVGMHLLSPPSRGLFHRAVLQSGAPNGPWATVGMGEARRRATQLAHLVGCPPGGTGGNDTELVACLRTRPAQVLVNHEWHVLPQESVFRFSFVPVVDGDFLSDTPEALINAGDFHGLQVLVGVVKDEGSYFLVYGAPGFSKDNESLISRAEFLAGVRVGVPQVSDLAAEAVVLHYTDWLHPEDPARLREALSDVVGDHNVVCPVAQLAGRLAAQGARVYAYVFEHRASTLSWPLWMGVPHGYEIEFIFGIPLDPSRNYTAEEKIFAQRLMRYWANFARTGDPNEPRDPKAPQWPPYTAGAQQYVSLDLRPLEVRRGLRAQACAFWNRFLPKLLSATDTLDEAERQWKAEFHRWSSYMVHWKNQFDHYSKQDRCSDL
# Acetylcholinesterase [3] = molecular target: T2, Acetylcholinesterase; assay: Inhibition of AChE (unknown origin)
# Acetylcholinesterase [4] = molecular target: T2, Acetylcholinesterase; assay: Inhibition of AChE (unknown origin) at 50 uM by Ellman's method relative to control
# Cholinesterase [5] = molecular target: T1, Cholinesterase; assay: Inhibition of BuChE (unknown origin) at 50 uM by Ellman's method relative to control
# Cholinesterase [6] = molecular target: T1, Cholinesterase; assay: Inhibition of BuChE (unknown origin) by Ellman's method
# Acetylcholinesterase [7] = molecular target: T2, Acetylcholinesterase; assay: Inhibition of AChE (unknown origin) by Ellman's method
# Acetylcholinesterase [8] = molecular target: T2, Acetylcholinesterase; assay: Inhibition of AChE (unknown origin) assessed as inhibition constant
# In short: (§1)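 AChE kinetics run with acetylthiocholine substrate at 0.1–1 mM, with no inhibitor and with several inhibitor concentrations. Lineweaver–Burk double-reciprocal plots (1/V vs 1/[S]) across the inhibitor concentrations assigned the inhibition type and gave Km. Ki was estimated from a secondary plot of the slopes against inhibitor concentration.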
# [9] = Selectivity index, ratio of Ki for inhibition of AChE (unknown origin) to Ki for inhibition of BuChE (unknown origin)
# [10] = Cytotoxicity against human MC65 cells assessed as reduction in cell viability; format: functional
# Cholinesterase [11] = molecular target: T1, Cholinesterase; assay: Inhibition of BuChE (unknown origin)
# SH-SY5Y [12] = assay: Cytotoxicity against human SH-SY5Y cells assessed as reduction in cell viability at 50 uM by MTT assay; format: functional
# In short: (§2)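 SH-SY5Y cells were grown in DMEM/F12 with 15% FBS, penicillin (100 units per ml) and streptomycin (100 μg ml−1) at 37 °C in humidified 5% CO2/95% air. After treatment, MTT was added at 0.5 mg ml−1 final for a further 2 h. Formazan was dissolved in DMSO and read at 540 nm. Untreated control cells were set as 100% viability.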
# Acetylcholinesterase [13] = molecular target: T2, Acetylcholinesterase; assay: Mixed type inhibition of AChE (unknown origin) assessed as change in Vmax by Lineweaver-burk plot analysis; settings: dose 2-12 µM; in short: as §1
# Acetylcholinesterase [14] = molecular target: T2, Acetylcholinesterase; assay: Mixed type inhibition of AChE (unknown origin) assessed as increase in Km at 2 to 12 uM by Lineweaver-burk plot analysis; settings: dose 2-12 µM; in short: as §1
# Acetylcholinesterase [15] = molecular target: T2, Acetylcholinesterase; assay: Mixed type inhibition of AChE (unknown origin) assessed as inhibition constant by Lineweaver-burk plot analysis; in short: as §1
# SH-SY5Y [16] = assay: Cytotoxicity against human SH-SY5Y cells assessed as reduction in cell viability at 5 uM by MTT assay; format: functional, cell-based; in short: as §2
Structure (SMILES),inhibition (Acetylcholinesterase [4]),inhibition (Cholinesterase [5]),other results
CCOP(=O)(OCC)C(NCc1cccs1)c1cn(-c2ccccc2)nc1-c1ccc(Cl)cc1 (centres undefined),–,–,IC50 (Cholinesterase [1]): 6.33 µM; IC50 (Acetylcholinesterase [2]): 0.017 µM
Cc1cc(-c2cc3cc([N+](=O)[O-])ccc3oc2=O)n[nH]1,–,–,IC50 (Acetylcholinesterase [3]): 16.3 µM
O=C1Nc2c(C(F)(F)F)cccc2C12NNC(Nc1cccc(Cl)c1)=C2[N+](=O)[O-] (centres undefined),20.6%,18.8%,–
Cc1ccc(NC2=C([N+](=O)[O-])C3(NN2)C(=O)Nc2ccccc23)cc1 (centres undefined),30.5%,56.5%,IC50 (Cholinesterase [6]): 25.1 µM
Cc1ccccc1NC1=C([N+](=O)[O-])C2(NN1)C(=O)Nc1ccc(Cl)cc12 (centres undefined),21.9%,73.8%,IC50 (Cholinesterase [6]): 9.13 µM
COc1ccc(OC)c(NC2=C([N+](=O)[O-])C3(NN2)C(=O)Nc2ccc([N+](=O)[O-])cc23)c1 (centres undefined),55.1%,25.1%,IC50 (Acetylcholinesterase [7]): 42.6 µM
Cc1ccccc1NC1=C([N+](=O)[O-])C2(NN1)C(=O)Nc1ccc(Br)cc12 (centres undefined),51.8%,34%,IC50 (Acetylcholinesterase [7]): 41.7 µM
Cc1ccc(NC2=C([N+](=O)[O-])C3(NN2)C(=O)Nc2ccccc23)cc1C (centres undefined),29.4%,31.1%,–
Cc1ccccc1NC1=C([N+](=O)[O-])C2(NN1)C(=O)Nc1ccccc12 (centres undefined),35.4%,60.1%,IC50 (Cholinesterase [6]): 20 µM
Cc1ccccc1NC1=C([N+](=O)[O-])C2(NN1)C(=O)Nc1c(C(F)(F)F)cccc12 (centres undefined),63.1%,37.5%,IC50 (Acetylcholinesterase [7]): 17 µM
Cc1ccccc1NC1=C([N+](=O)[O-])C2(NN1)C(=O)Nc1ccc([N+](=O)[O-])cc12 (centres undefined),71.6%,38.9%,IC50 (Acetylcholinesterase [7]): 15.5 µM
O=C1Nc2c(C(F)(F)F)cccc2C12NNC(Nc1cccc3ccccc13)=C2[N+](=O)[O-] (centres undefined),39.1%,inactive,–
O=C1Nc2ccccc2C12NNC(Nc1ccc(O)cc1)=C2[N+](=O)[O-] (centres undefined),41%,12.9%,–
O=C1Nc2ccc([N+](=O)[O-])cc2C12NNC(Nc1ccc(Cl)cc1)=C2[N+](=O)[O-] (centres undefined),65.9%,21.8%,IC50 (Acetylcholinesterase [7]): 37.1 µM
COc1ccc2c(c1)C1(NNC(Nc3ccc(C)c(C)c3)=C1[N+](=O)[O-])C(=O)N2 (centres undefined),inactive,52.3%,IC50 (Cholinesterase [6]): 47.3 µM
O=C1Nc2ccccc2C12NNC(Nc1ccc(Cl)cc1)=C2[N+](=O)[O-] (centres undefined),13.9%,14.9%,–
COc1ccc(NC2=C([N+](=O)[O-])C3(NN2)C(=O)Nc2ccc(OC)cc23)cc1 (centres undefined),29.7%,inactive,–
COc1ccc(NC2=C([N+](=O)[O-])C3(NN2)C(=O)Nc2ccccc23)cc1 (centres undefined),47.8%,53.4%,IC50 (Cholinesterase [6]): 34.7 µM
NS(=O)(=O)c1cccc(NC(=S)N/N=C2\C(=O)N(Cc3ccccc3)c3ccc([N+](=O)[O-])cc32)c1,–,–,Ki (Acetylcholinesterase [8]): 0.22 µM
Cc1cc(Cl)cc2c1N(C)C(=O)/C2=N\NC(=S)Nc1cccc(S(N)(=O)=O)c1,–,–,Ki (Acetylcholinesterase [8]): 0.52 µM; Ratio Ki [9]: 37.7
O=C(Nc1cccc(-c2cc(-c3ccc(Cl)cc3)n[nH]2)c1)c1ccccc1,–,–,IC50 (Acetylcholinesterase [3]): 1.94 µM; Activity [10]: 90%; IC50 (Cholinesterase [11]): 1.17 µM
O=C1Nc2ccccc2C12NNC(Nc1cccc(Cl)c1)=C2[N+](=O)[O-] (centres undefined),75.5%,13.9%,Activity (SH-SY5Y [12]): 64.81%; IC50 (Acetylcholinesterase [7]): 6.02 µM; inhibition (Acetylcholinesterase [13]): Dose-Dependent Effect; inhibition (Acetylcholinesterase [14]): Active; Ki (Acetylcholinesterase [15]): 5.59 µM; Activity (SH-SY5Y [16]): inactive
